Screens (PubChem)
Rows were chosen to be rich in hits. Some 3.3% of all compounds tested hit in one or more screens of this group.
FAK blocker = blocks human focal adhesion kinase activity. inhibition, %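 (tested at 7 µM)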. biochemical FAK kinase activity assay. Q05397. hit rate 0.84% among 97,000. AID 727; in the data active means inhibition above about 19%;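 further: 0% = DMSO and 100% = reference compound high control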
HUVEC tox IL1B = HUVEC cytotoxicity counter-screen, IL-1B stimulated; HUVEC cell count loss, Hoechst imaging; cell count reduction, % at 2 µM; hit rate 0.41% among 94,000; AID 845;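 active means cell count reduction more than 3 SD above the screen-wide mean, cut at about 70% in these data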;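 further: normalized per plate to untreated control cells as the no-loss baseline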
Rev-RRE block = inhibitors of HIV-1 Rev-RRE RNA interaction | P05866 | inhibition, % at 8 µM | hit rate 0.79% among 97,000 | Rev peptide-RRE RNA binding, FRET | AID 704;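 active means inhibition above the screen-wide mean plus 3 SD, cut at about 35% in these data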;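 further: 0% = median DMSO wells and 100% = median Neomycin B control wells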
Target sequence (P05866 whole entry, looked up): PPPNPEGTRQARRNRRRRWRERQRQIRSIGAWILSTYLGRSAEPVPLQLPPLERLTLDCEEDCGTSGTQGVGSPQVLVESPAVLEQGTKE
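Test system: Cy5-tagged RRE RNA duplex with fluorescein-tagged Rev peptide; Probe or stimulus: labelled Rev peptide; Schedule: 5 min preincubation and 15 min binding, 25 °C; Signal: FRET fluorescence readout; Evaluation: % inhibition from 671/540 nm acceptor-to-donor ratio, scaled between controls; Control set: DMSO and neomycin B.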
Measles CPE = protection of cells from measles virus. Measles virus-infected cells, CPE protection, absorbance. protection (pct of control), % at 4 µM. hit rate 1.5% among 140,000. AID 841; in the data active means protection mostly above about 24%, no sharp cut-off; inactive means mostly below about 26%
NFkB transloc pot = enhances IL-1B driven NFkB nuclear translocation | HUVEC IL-1B NFkB p65 nuclear translocation imaging | activation, % at 2 µM | hit rate 0.3% among 94,000 | AID 819;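 active means activation above 40%, about the mean plus 3 SD, also judged a hit on visual image review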;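 further: percent activation is computed from the nuclear over cytoplasmic p65 intensity ratio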
NFkB transloc inh = blocks IL-1B driven NFkB nuclear translocation in HUVEC cells | inhibition, % at 2 µM | hit rate 0.43% among 94,000 | AID 796 | HUVEC IL-1B NFkB p65 nuclear translocation imaging;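 active means inhibition above about 30% together with a positive call from visual inspection of the well image, limit read from the data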;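 further: nuclear over cytoplasmic p65 intensity ratio measured by imaging; 0% = IL-1B stimulated DMSO wells and 100% = unstimulated DMSO wells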
An asterisk follows results filed as active; . = not tested or not shown; [ ] = remark or other dose.

SMILES	FAK blocker	HUVEC tox IL1B	Rev-RRE block	Measles CPE	NFkB transloc pot	NFkB transloc inh
O=C(CCN1CCc2ccccc2C(c2ccccc2)C1)c1ccc2c(c1)OCCO2 (stereo not given)	-2.9	-117.1	6.4	40.9*	-33.6	33.6*
COC(=O)c1ccc(CNC(=O)c2ccc(COc3ccccc3)cc2)cc1	.	.	.	3.0	.	.
Cc1cc(C)nc(NC(=O)c2c(-c3ccccc3Cl)noc2C)c1	.	.	.	13.3	.	.
CCOc1ccc(CCNC(=O)Cn2cccc2C(=O)c2ccccc2C)cc1OCC	.	.	.	24.0	.	.
CC(C)(OC1OC(CO)C(O)C(O)C1O)[C@H]1Oc2ccc3ccc(=O)oc3c2[C@H]1O (stereo not given in full)	.	.	.	3.2	.	.
CC1CCCCN1C(=O)/C(=C\c1ccccc1)c1ccccc1 (stereo not given)	0.4	-10.4	-1.2	18.6	1.0	-1.0
Clc1ccc(Oc2nc(N3CCOCC3)nc(N3CCOCC3)n2)cc1	-1.1	11.6	7.3	33.7*	24.5	-24.5
CCOC(=O)CC(NS(=O)(=O)c1ccc(OC)c(C)c1)c1cccc([N+](=O)[O-])c1 (stereo not given)	.	.	.	1.9	.	.
CSc1nnc(C)c(/C=C/Nc2ccc(F)cc2)n1	-0.5	4.8	89.3*[fluorescence artefact?]	34.4	0.6	-0.6
CCC1C(=O)Nc2nc(-c3ccccc3)c(-c3ccccc3)n2N=C1C (stereo not given)	1.6	13.2	10.5	16.1	119.9*	-119.9
COC(=O)C1=C(C)n2nnnc2NC1c1ccc(Cl)cc1 (stereo not given)	-0.4	-3.9	3.3	24.9	42.2*	-42.3
CCCCn1c(=O)nc2n(-c3ccccc3)c3ccccc3cc-2c1=O	2.7	-51.6	8.4	13.7	91.8*	-91.8
CC(=O)Nc1cccc(NC(=O)Nc2ccc(C(C)=O)cc2)c1	2.2	-62.4	5.4	43.9*	2.2	-2.3
CCSc1ncc(/C=N/Nc2ccc([N+](=O)[O-])cc2)n1C	5.6	7.3	65.8*[fluorescence artefact?]	7.3	6.0	-6.0
CC(=C\C(=O)O)/C(=C/c1ccccc1)C(=O)O	-1.7	12.6	0.5	24.9*	4.7	-4.7
Cc1ccc(-c2nnc(SCC(=O)Nc3cccc(C(=O)N4CCOCC4)c3)n2C)cc1	.	.	.	7.3	.	.
Cc1nnc(NC(=O)c2ccccc2C(=O)O)s1	1.7	-2.9	5.7	23.9	-9.2	9.2
CCn1ncc(C2=NOC(C(=O)Nc3ccc4c(c3)OCO4)C2)c1C (stereo not given)	.	.	.	6.5	.	.
Cc1c(C(=O)N(C)Cc2ccccc2)oc2ccc(S(=O)(=O)N3CCCC3)cc12	-2.8	12.8	9.5	80.6*	-2.7	2.7
Cc1ccc(C(=O)NCC(=O)OCC(=O)NC2CCS(=O)(=O)C2)cc1C (stereo not given)	.	.	.	5.8	.	.
COc1cccc(Nc2cc(N3CCOCC3)c3nonc3c2[N+](=O)[O-])c1	0.1	-19.8	2.6	3.6	-12.2	12.2
Cc1cccc(NC(NC(=O)c2ccccn2)C(Cl)(Cl)Cl)c1 (stereo not given)	.	.	.	38.7*	.	.
O=C(Nc1ccc2c(c1)OCO2)c1c(F)cccc1F	0.1	5.5	2.0	1.8	22.8	-22.8
CCOC(=O)c1ccc(NC(=O)Cn2ncc(Cl)c(Cl)c2=O)cc1	.	.	.	-0.2	.	.
Cc1c(Cl)c(-c2n[nH]c(=S)n2-c2ccc(F)cc2)nn1C	-6.9	4.2	0.7	17.7	-35.8	35.8*
SMILES	FAK blocker	HUVEC tox IL1B	Rev-RRE block	Measles CPE	NFkB transloc pot	NFkB transloc inh
CCOc1ccc(-n2nnnc2-c2nc3ccccc3s2)cc1	.	.	.	26.2*	.	.
Cc1sc(N/N=C/c2cccnc2)nc1-c1ccccc1	-1.6	-12.1	-2.3	82.9*	7.4	-7.4
CCOC(=O)/C(=N/Nc1ccccc1)Sc1nnc(CCc2ccccc2)n1-c1ccccc1	.	.	.	8.4	.	.
CCOC(=O)c1[nH]c2ccc(OCC)cc2c1CCCN1C(=O)c2ccccc2C1=O	.	.	.	4.2	.	.
Nc1ccc(C(=O)OCC(=O)N2CCc3ccccc3C2)cc1[N+](=O)[O-]	.	.	.	39.4	.	.
COC(=O)Cc1ccc(NC(=S)N2CCN(c3ccc(F)cc3)CC2)cc1	.	.	.	16.4	.	.
N#Cc1c(SCC(N)=O)nc2c(c1-c1ccc(OCc3ccccc3)cc1)CCCC2	6.3	85.5*	4.6	.	3.2	-3.2
CC(C)OC(=O)Cn1nnc2c(cnn2-c2ccccc2)c1=O	-0.5	-14.7	5.5	0.8	17.4	-17.4
Cn1cc(Cl)c(-c2n[nH]c(=S)n2-c2ccc(F)cc2)n1	.	.	.	6.1	.	.
O=C(CC12CC3CC(CC(C3)C1)C2)NC(=S)N1CCCCC1	.	.	.	21.4	.	.
Cc1ccc(S(=O)(=O)NC(=O)c2cc(C)n(-c3ccc(N(C)C)cc3)c2C)cc1	.	.	.	4.0	.	.
O=C(N/N=C/c1ccc(-c2cccc(C(F)(F)F)c2)o1)c1ccccc1Br	-1.8	-30.0	59.5*	4.6	2.1	-2.1
CC(C)(C)C1CCC2(CC1)C(C#N)=C(SCC(=O)Nc1ccccc1)NC(=O)C2C#N (stereo not given)	.	.	.	8.7	.	.
CCOC(=O)Cn1cnc(-c2ccc([N+](=O)[O-])cc2)c1	.	.	.	5.3	.	.
CCOc1ccc(-c2nnc(NC(=O)c3ccc(OCC(C)C)c(OC)c3)o2)cc1	0.7	-25.2	2.5	41.5*	21.6	-21.6
